Data: ChEMBL document CHEMBL2417467, “Antiproliferative cardiac glycosides from the latex of Antiaris toxicaria” (J Nat Prod, 2013)
Active and inactive are the calls of the source. No cut-off for these calls is given here.

Legend:
[1] = Cytotoxicity against human NIH-H460 cells assessed as cell viability at 50 nM after 48 hrs by MTT assay relative to control; type: functional; conditions: NIH-H460, 48 h
Procedure, shortened: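 NIH-H460 cells (RPMI 1640, 10% FBS, 1% L-glutamine, penicillin/streptomycin) were seeded at 1 × 10^4 cells/well and exposed to 50 nM for 48 h. MTT was then added at 0.5 mg/mL final in medium for 2 h in the dark at 37 °C. Formazan was dissolved in DMSO for 15 min at RT and read at 570 nm. Output was inhibitory rate (%).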

NIH-H460 [2] = assay: Induction of Nur77 protein expression in human NIH-H460 cells at […] by Western blotting analysis; type: functional, cell-based
Procedure, shortened: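 NIH-H460 cells were treated with vehicle or compound, either at 2.5–40 nM for 3 h or at 20 nM over a time course. Equal amounts of lysate were run on 8% SDS-PAGE and blotted to PVDF. Membranes were blocked in 5% milk/TBST and probed overnight at 4 °C with anti-Nur77 (1:1000). Bands were detected by ECL, with β-actin reprobe as loading control.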

NIH-H460 [3] = assay: Induction of apoptosis in human NIH-H460 cells assessed as caspase-3 activation at 20 nM after 24 hrs by Western blotting analysis; type: functional, cell-based
NIH-H460 [4] = assay: Induction of apoptosis in human NIH-H460 cells assessed as localization of Nur77 in nucleus at 20 nM after 3 hrs by immunofluorescence microscopic analysis; type: functional, cell-based
Procedure, shortened: (§1)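 NIH-H460 cells on slides were treated with 20 nM for 3 h, then given MitoTracker Red (25 nM) for 15 min. Cells were permeabilised with 0.01% digitonin in PBS for 30 min and blocked with 1% BSA for 30 min. Anti-Nur77 (1:200) was applied for 3 h at RT, then FITC/Cy3 anti-rabbit IgG for 1 h. DAPI marked nuclei, and images were taken by confocal microscopy.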

[5] = Induction of apoptosis in human NIH-H460 cells at 20 nM after 36 hrs by microscopic analysis relative to control; type: functional
Procedure, shortened: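 NIH-H460 cells were exposed to vehicle or 20 nM in serum-free medium for up to 36 h. Detached and attached cells were pooled and stained with 50 μg/mL DAPI plus 100 μg/mL RNase A at 37 °C for 20 min. Apoptotic cells were scored by cytoplasmic shrinkage, membrane blebbing and nuclear condensation/fragmentation, and reported as % apoptotic cells.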

NIH-H460 [6] = assay: Induction of apoptosis in human NIH-H460 cells assessed as localization of Nur77 in mitochondria at 20 nM after 3 hrs by immunofluorescence microscopic analysis; type: functional, cell-based; procedure, shortened: as §1
NIH-H460 [7] = assay: Induction of apoptosis in human NIH-H460 cells assessed as localization of Nur77 in cytoplasm at 20 nM after 3 hrs by immunofluorescence microscopic analysis; type: functional, cell-based; procedure, shortened: as §1
NIH-H460 [8] = assay: Induction of apoptosis in human NIH-H460 cells assessed as increase in PARP cleavage at 20 nM after 24 hrs by Western blotting analysis; type: functional, cell-based
Procedure, shortened: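 Western blot of NIH-H460 lysates (8% SDS-PAGE, PVDF) probed overnight at 4 °C with anti-PARP (1:1000) to detect cleavage. Detection was by ECL, with β-actin reprobe as loading control. Cleavage was examined at 24 h post-treatment.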

Row | Compound | inhibition at 0.05 µM [1] [%] | also measured
1 | C[C@H]1O[C@H](O[C@H]2CC[C@]3(C=O)[C@H]4C[C@@H](O)[C@]5(C)[C@@H](C6=CC(=O)OC6)CC[C@]5(O)[C@@H]4CC[C@]3(O)C2)[C@H](O)[C@H](O)[C@@H]1O [ANTIALLOSIDE] | 70.7 | –
2 | C[C@H]1O[C@@H](O[C@H]2CC[C@]3(C)[C@H]4C[C@@H](O)[C@]5(C)[C@@H](C6=CC(=O)OC6)CC[C@]5(O)[C@@H]4CC[C@]3(O)C2)[C@H](O)[C@H](O)[C@H]1O | 33.9 | –
3 | C[C@@H]1O[C@@H](O[C@H]2CC[C@]3(C)[C@H]4C[C@@H](O)[C@]5(C)[C@@H](C6=CC(=O)OC6)CC[C@]5(O)[C@@H]4CC[C@]3(O)C2)[C@H](O)[C@H](O)[C@H]1O [ANTIOSIDE] | 75.7 | –
4 | C[C@@H]1O[C@H](O[C@H]2CC[C@]3(CO)[C@H]4CC[C@]5(C)[C@@H](C6=CC(=O)OC6)CC[C@]5(O)[C@@H]4CC[C@]3(O)C2)[C@H](O)[C@H](O)[C@H]1O [CONVALLATOXOL] | 80.7 | –
5 | C[C@H]1O[C@@H](O[C@H]2CC[C@]3(CO)[C@H]4C[C@@H](O)[C@]5(C)[C@@H](C6=CC(=O)OC6)CC[C@]5(O)[C@@H]4CC[C@]3(O)C2)[C@H](O)[C@H](O)[C@H]1O | 64.2 | –
6 | C[C@]12CC[C@H]3[C@@H](CC[C@]4(O)C[C@@H](O)CC[C@]34C(=O)O[C@@H]3O[C@H](CO)[C@@H](O)[C@H](O)[C@H]3O)[C@@]1(O)CC[C@@H]2C1=CC(=O)OC1 | 11.1 | Activity (NIH-H460 [2]): Active; Activity (NIH-H460 [3]): inactive; Activity (NIH-H460 [4]): Active; Activity [5]: 6.8%
7 | C[C@@H]1O[C@H](O[C@H]2CC[C@]3(C=O)[C@H]4C[C@@H](O)[C@]5(C)[C@@H](C6=CC(=O)OC6)CC[C@]5(O)[C@@H]4CC[C@]3(O)C2)[C@H](O)[C@H](O)[C@H]1O | 81.4 | –
8 | C[C@H]1O[C@@H](O[C@H]2CC[C@]3(C=O)[C@H]4C[C@@H](O)[C@]5(C)[C@@H](C6=CC(=O)OC6)CC[C@]5(O)[C@@H]4CC[C@]3(O)C2)[C@H](O)[C@H](O)[C@@H]1O | 78.9 | Activity (NIH-H460 [2]): Active; Activity (NIH-H460 [6]): Active; Activity (NIH-H460 [3]): Active; Activity (NIH-H460 [7]): Active; Activity (NIH-H460 [4]): Active; Activity (NIH-H460 [8]): Active; Activity [5]: 22.3%
9 | C[C@H]1O[C@@H](O[C@H]2CC[C@]3(C=O)[C@H]4C[C@@H](O)[C@]5(C)[C@H](C6=CC(=O)OC6)CC[C@]5(O)[C@@H]4CC[C@]3(O)C2)[C@H](O)[C@H](O)[C@H]1O | 9.3 | –
10 | C[C@@H]1O[C@@H](O[C@H]2CC[C@]3(CO)[C@H]4C[C@@H](O)[C@]5(C)[C@@H](C6=CC(=O)OC6)CC[C@]5(O)[C@@H]4CC[C@]3(O)C2)[C@H](O)[C@H](O)[C@H]1O | 60.2 | –
11 | C[C@H]1O[C@@H](O[C@@H]2CC[C@]3(C=O)[C@H]4C[C@@H](O)[C@]5(C)[C@@H](C6=CC(=O)OC6)CC[C@]5(O)[C@@H]4CC[C@]3(O)C2)[C@H](O)[C@H](O)[C@H]1O | 3.2 | –
12 | C[C@H]1O[C@@H](O[C@H]2CC[C@@]3(CO)[C@H](CC[C@@H]4[C@@H]3C[C@@H](O)[C@]3(C)[C@@H](C5=CC(=O)OC5)CC[C@]43O)C2)[C@H](O)[C@H](O)[C@H]1O | 63.8 | –
13 | C[C@H]1O[C@@H](O[C@@H]2CC[C@]3(C=O)[C@H]4CC[C@]5(C)[C@@H](C6=CC(=O)OC6)CC[C@]5(O)[C@@H]4CC[C@]3(O)C2)[C@H](O)[C@H](O)[C@H]1O | 6.8 | –
14 | C[C@@H]1O[C@@H](O[C@@H]2CC[C@]3(C=O)[C@H]4C[C@@H](O)[C@]5(C)[C@@H](C6=CC(=O)OC6)CC[C@]5(O)[C@@H]4CC[C@]3(O)C2)[C@H](O)[C@H](O)[C@H]1O | 6.3 | –
15 | C[C@@H]1O[C@@H](O[C@H]2CC[C@]3(C=O)[C@H]4C[C@H](O)[C@]5(C)[C@@H](C6=CC(=O)OC6)CC[C@]5(O)[C@@H]4CC[C@]3(O)C2)[C@H](O)[C@H](O)[C@H]1O | 82.8 | –
16 | C[C@@H]1O[C@H](O[C@@H]2CC[C@]3(C=O)[C@H]4CC[C@]5(C)[C@@H](C6=CC(=O)OC6)CC[C@]5(O)[C@@H]4CC[C@]3(O)C2)[C@H](O)[C@H](O)[C@H]1O [ANTIAROSIDE C] | 18.9 | –

Row | Compound | inhibition at 0.05 µM [1] [%] | also measured
17 | C[C@H]1O[C@@H](O[C@H]2CC[C@]3(CO)[C@H]4CC[C@]5(C)[C@@H](C6=CC(=O)OC6)CC[C@]5(O)[C@@H]4CC[C@]3(O)C2)[C@H](O)[C@H](O)[C@H]1O [DEGLUCOCHEIROTOXOL] | 67.9 | –
18 | C[C@H]1O[C@H](O[C@H]2CC[C@]3(C=O)[C@H]4C[C@@H](O)[C@]5(C)[C@@H](C6=CC(=O)OC6)CC[C@]5(O)[C@@H]4CC[C@]3(O)C2)[C@H](O)[C@H](O)[C@H]1O | 45 | –
19 | C[C@@H]1O[C@@H](O[C@H]2CC[C@]3(C=O)[C@H]4CC[C@]5(C)[C@@H](C6=CC(=O)OC6)CC[C@]5(O)[C@@H]4CC[C@]3(O)C2)[C@H](O)[C@H](O)[C@H]1O [CONVALLATOXIN] | 82.1 | –
20 | C[C@H]1O[C@@H](O[C@H]2CC[C@]3(C(=O)O)[C@H]4C[C@@H](O)[C@]5(C)[C@@H](C6=CC(=O)OC6)CC[C@]5(O)[C@@H]4CC[C@]3(O)C2)[C@H](O)[C@H](O)[C@@H]1O | 7.8 | Activity (NIH-H460 [2]): Active; Activity (NIH-H460 [3]): inactive; Activity (NIH-H460 [4]): Active; Activity [5]: 3.4%
21 | C[C@@H]1O[C@@H](O[C@H]2CC[C@]3(C=O)[C@H]4C[C@@H](O)[C@]5(C)[C@H](C6=CC(=O)OC6)CC[C@]5(O)[C@@H]4CC[C@]3(O)C2)[C@H](O)[C@H](O)[C@H]1O | 6.2 | –
22 | C[C@@H]1O[C@@H](O[C@H]2CC[C@@]3(C=O)[C@H](CC[C@@H]4[C@@H]3C[C@@H](O)[C@]3(C)[C@@H](C5=CC(=O)OC5)CC[C@]43O)C2)[C@H](O)[C@H](O)[C@H]1O | 81.9 | –
23 | C[C@@H]1C[C@@H](O)[C@@H](O)[C@H](O[C@H]2CC[C@]3(C=O)[C@H]4C[C@@H](O)[C@]5(C)[C@@H](C6=CC(=O)OC6)CC[C@]5(O)[C@@H]4CC[C@]3(O)C2)O1 | 81.6 | –
24 | C[C@H]1O[C@@H](O[C@@H]2CC[C@]3(C=O)[C@H]4C[C@@H](O)[C@]5(C)[C@@H](C6=CC(=O)OC6)CC[C@]5(O)[C@@H]4CC[C@]3(O)C2)[C@H](O)[C@H](O)[C@@H]1O | 6.9 | –
25 | C[C@@H]1O[C@@H](O[C@H]2CC[C@@]3(CO)[C@H](CC[C@@H]4[C@@H]3CC[C@]3(C)[C@@H](C5=CC(=O)OC5)CC[C@]43O)C2)[C@H](O)[C@H](O)[C@H]1O | 82.4 | –
26 | CO[C@H]1[C@@H](O[C@H]2CC[C@]3(C=O)[C@H]4C[C@@H](O)[C@]5(C)[C@@H](C6=CC(=O)OC6)CC[C@]5(O)[C@@H]4CC[C@]3(O)C2)O[C@H](C)[C@@H](O)[C@@H]1O [TOXICARIOSIDE B] | 71.4 | –
27 | C[C@H]1O[C@@H](O[C@H]2CC[C@]3(C)[C@H]4C[C@@H](O)[C@]5(C)[C@@H](C6=CC(=O)OC6)CC[C@]5(O)[C@@H]4CC[C@]3(O)C2)[C@H](O)[C@H](O)[C@@H]1O [ANTIOGOSIDE] | 34.3 | –
28 | C[C@]12CC[C@H]3[C@@H](CC[C@]4(O)C[C@@H](O)CC[C@]34CO[C@@H]3O[C@H](CO)[C@@H](O)[C@H](O)[C@H]3O)[C@@]1(O)CC[C@@H]2C1=CC(=O)OC1 | 29.4 | –
29 | C[C@H]1O[C@@H](O[C@H]2CC[C@@]3(C=O)[C@H](CC[C@@H]4[C@@H]3C[C@@H](O)[C@]3(C)[C@@H](C5=CC(=O)OC5)CC[C@]43O)C2)[C@H](O)[C@H](O)[C@H]1O | 82.3 | –
30 | CO[C@H]1[C@@H](O[C@H]2CC[C@]3(C=O)[C@H]4CC[C@]5(C)[C@@H](C6=CC(=O)OC6)CC[C@]5(O)[C@@H]4CC[C@]3(O)C2)O[C@H](C)[C@@H](O)[C@H]1O [STROPHATHOJAVOSIDE] | 65 | –
31 | C[C@H]1O[C@@H](O[C@H]2CC[C@]3(C=O)[C@H]4CC[C@]5(C)[C@@H](C6=CC(=O)OC6)CC[C@]5(O)[C@@H]4CC[C@]3(O)C2)[C@H](O)[C@H](O)[C@H]1O [DESGLUCOCHEIROTOXIN] | 76.9 | –
